# Several values for one entry are separate records, joined by “and”; a condition that tells them apart may be missing. Identical values can stand only once. Like-named read-outs stand apart in the source and are kept apart here.
# Assays:
# [1] = Population pharmacokinetic analysis; format: in vivo, human
# Procedure, shortened: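 Oral dosing at 0.5–15 mg twice daily in UC patients, excluding creatinine clearance <40 mL/min. Predose and postdose plasma samples were stored at about –20°C and assayed by a validated method (LOQ 0.100 ng/mL). One-compartment model with first-order absorption, with or without lag. Exponential IIV on CL/F and V/F; IOV on Ka. Separate proportional residual errors for >8 h and ≤8 h postdose. FOCE with interaction; nonparametric bootstrap, 1000 runs.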
# [2] = cited from earlier work
# [3] = cited from earlier work; remark: listed apart in the source
# [4] = tested on: JAK1; settings: in vitro assays; cited from earlier work
# [5] = final model, table: estimate (RSE%), text: estimate (95%CI bootstrap)
# [6] = fraction of the reference category (male)
structure (smiles),measurement,setting,value
C[C@@H]1CCN(C(=O)CC#N)C[C@@H]1N(C)c1ncnc2[nH]ccc12 [tofacitinib],"CL/F, typical estimate",[1]; base model,25.0 L/h
same,IIV (%CV) for CL/F,[1]; base model,25.2%
same,IOV (%CV) for Ka,[1]; base model,192.4%
same,Ka,[1]; base model,9.9 h⁻¹
same,"V/F, typical estimate",[1]; base model,111 L
same,"CL/F, bootstrap median",[1]; bootstrap of final model,26.3 L/h
same,"IIV for CL/F, bootstrap",[1]; bootstrap of final model,22.2%
same,"Ka, bootstrap median",[1]; bootstrap of final model,9.86 h⁻¹
same,"Lag time, bootstrap median",[1]; bootstrap of final model,0.236 (NA) h
same,"V/F, bootstrap median",[1]; bootstrap of final model,115.5 (NA) L
same,"IOV for Ka, bootstrap","[1]; bootstrap of final model, IOV instead of IIV (footnote b)",191.9%
same,Dose proportionality of exposure,[1]; dose range 0.5-15 mg twice daily,dose‐proportional increase
same,"Lower CL/F, Asian compared with non-Asian patients",[1]; final model prediction,6.8%
same,"Lower CL/F, baseline creatinine clearance 60 mL/min compared to 108.7 mL/min",[1]; final model prediction,19%
same,"Lower CL/F, females compared with males",[1]; final model prediction,13.2%
same,"Lower V/F, female compared with male patients",[1]; final model prediction,15.5%
same,"Lower V/F, patient aged 80 years compared with 40 years",[1]; final model prediction,7.7%
same,"Lower V/F, patient weighing 53 kg relative to 72.0 kg","[1]; final model prediction, 10th percentile of weight",approximately 16.4%
same,"Higher V/F, patient weighing 95 kg relative to 72.0 kg","[1]; final model prediction, 90th percentile of weight",~17.6%
same,"CL/F (apparent oral clearance), typical estimate","[1]; final model, reference individual: non-Asian male, 72.0 kg, 40.0 years, baseline creatinine clearance 108.7 mL/min, table: estimate (RSE%), text: estimate (95%CI bootstrap)",26.3 L/h and 26.3 (25.5–27.2) L/h and 26.3 (1.2) L/h
same,IIV (%CV) for CL/F,"[1]; final model, table: IIV (RSE%)",22% and 22.2% and 22.2 (7.7) %
same,IOV (%CV) for Ka,"[1]; final model, table: IOV (RSE%)",191.8% and 191.8 (7.0) %
same,"Ka (first-order absorption rate constant), typical estimate",[1]; [5],9.9 (7.1) h^−1
same,Lag time,[1]; [5],0.236 (0.52) h
same,Covariate parameter estimate: Female on CL/F,[1]; [6],0.868
same,Covariate parameter estimate: Female on V/F,[1]; [6],0.845
same,Covariate parameter estimate: Asian on CL/F,[1]; fraction of the reference category (non-Asian),0.932
same,Vd/F,"[1]; human, plasma, oral",116 L
same,half-life,"[1]; human, plasma, oral, Derived elimination half-life (t½), final model, patients with UC",3.05 h
same,half-life,"[1]; human, plasma, oral, Derived elimination t½, base model",~3.05 h
same,Covariate parameter estimate: Age on V/F,"[1]; power function exponent, normalized to 40.0 years",–0.116
same,Covariate parameter estimate: Body weight on V/F,"[1]; power function exponent, normalized to 72.0 kg",0.585
same,Covariate parameter estimate: BCCL on CL/F,"[1]; power function exponent, normalized to 108.7 mL/min",0.354
same,Share of clearance due to renal elimination,[2],30%
same,Mean terminal-phase half-life (t½),[2]; healthy volunteers,approximately 3.2 h
same,Time of peak plasma concentration after oral administration,[2]; healthy volunteers,approximately 1 hour (h)
same,Share of clearance via hepatic metabolism,[2]; primarily via cytochrome P450 3A4,70%
same,AUC higher than in healthy individuals,[3]; mild renal impairment,37%
same,AUC higher than in healthy individuals,[3]; moderate renal impairment,43%
same,AUC higher than in healthy individuals,[3]; severe renal impairment,123%
same,Inhibitory potency for JAK1,[4],potent inhibitor

# From publication PMC7986169 (Clinical Pharmacology in Drug Development, 2021)
